This is an account of results in ChEMBL document CHEMBL1641573, “3-[(Imidazolidin-2-yl)imino]indazole ligands with selectivity for the α(2)-adrenoceptor compared to the imidazoline I(1) receptor” (Bioorg Med Chem, 2011).

Structures are written as SMILES.

The target in test [1] is T1, Adrenergic receptor alpha-1 (Rattus norvegicus, UniProt P15823+P23944+P43140).
T1 sequence (P15823 whole entry): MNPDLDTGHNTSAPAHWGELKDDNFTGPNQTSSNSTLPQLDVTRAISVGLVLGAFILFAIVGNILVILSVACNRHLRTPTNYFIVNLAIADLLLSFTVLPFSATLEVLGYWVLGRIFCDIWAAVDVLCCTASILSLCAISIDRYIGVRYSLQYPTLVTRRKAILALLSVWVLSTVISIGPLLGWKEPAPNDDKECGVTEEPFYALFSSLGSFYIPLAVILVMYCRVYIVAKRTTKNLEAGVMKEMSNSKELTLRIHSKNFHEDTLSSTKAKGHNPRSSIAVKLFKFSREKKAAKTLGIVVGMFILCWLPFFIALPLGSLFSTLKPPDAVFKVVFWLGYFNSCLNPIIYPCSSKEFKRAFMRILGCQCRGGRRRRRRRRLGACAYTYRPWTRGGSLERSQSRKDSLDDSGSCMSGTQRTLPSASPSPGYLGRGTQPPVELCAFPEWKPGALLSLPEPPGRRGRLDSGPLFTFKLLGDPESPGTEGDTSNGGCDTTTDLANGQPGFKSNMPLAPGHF
T1 sequence (P23944 whole entry): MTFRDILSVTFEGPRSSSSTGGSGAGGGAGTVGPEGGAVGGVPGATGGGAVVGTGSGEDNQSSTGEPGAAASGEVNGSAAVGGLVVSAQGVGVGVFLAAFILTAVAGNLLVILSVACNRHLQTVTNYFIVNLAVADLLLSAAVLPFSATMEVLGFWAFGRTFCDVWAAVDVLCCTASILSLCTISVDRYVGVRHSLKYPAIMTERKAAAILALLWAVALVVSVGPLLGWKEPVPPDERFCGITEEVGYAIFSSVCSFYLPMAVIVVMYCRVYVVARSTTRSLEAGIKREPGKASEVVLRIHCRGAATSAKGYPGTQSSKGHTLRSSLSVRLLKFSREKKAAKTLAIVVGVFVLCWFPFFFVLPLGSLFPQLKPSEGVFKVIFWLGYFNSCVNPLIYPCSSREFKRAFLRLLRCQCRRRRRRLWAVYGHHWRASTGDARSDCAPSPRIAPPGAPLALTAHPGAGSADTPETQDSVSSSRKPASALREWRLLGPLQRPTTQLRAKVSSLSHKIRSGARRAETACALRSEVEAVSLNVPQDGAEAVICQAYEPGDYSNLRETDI
T1 sequence (P43140 whole entry): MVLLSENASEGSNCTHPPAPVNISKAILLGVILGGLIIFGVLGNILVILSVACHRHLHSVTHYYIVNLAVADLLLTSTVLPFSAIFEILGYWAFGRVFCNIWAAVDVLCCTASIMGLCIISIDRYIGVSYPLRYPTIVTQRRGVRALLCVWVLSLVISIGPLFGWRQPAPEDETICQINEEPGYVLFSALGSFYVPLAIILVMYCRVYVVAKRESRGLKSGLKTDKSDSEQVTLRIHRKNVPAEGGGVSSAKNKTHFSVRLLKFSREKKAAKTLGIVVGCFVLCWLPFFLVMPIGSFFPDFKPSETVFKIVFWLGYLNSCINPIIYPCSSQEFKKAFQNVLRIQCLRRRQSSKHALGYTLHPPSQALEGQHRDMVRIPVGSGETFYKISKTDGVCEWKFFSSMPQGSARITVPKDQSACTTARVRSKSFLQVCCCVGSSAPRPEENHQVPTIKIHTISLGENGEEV
In words: Displacement of [3H]prazosin from alpha1 adrenergic receptor in Sprague-Dawley rat brain membrane after 45 mins by liquid scintillation counting. The test is classed as cell membranes. The method, boiled down: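 Crude P2 brain membranes from male Sprague–Dawley rats (0.2–0.3 mg protein) incubated with 11 concentrations (0.01 nM–100 µM) and 1 nM of [3H]2BFI (I2), [3H]prazosin (α1) or [3H]RX821002 (α2), at room temperature in triplicate. Non-specific binding: BU224, phenylephrine or rauwolscine. Filtration, scintillation counting, Ki by Cheng–Prusoff from 3–4 experiments.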

Another test relates to Rattus norvegicus. In words: Cardioprotectant activity in Wistar rat assessed as change in heart rate at 0.01 mg/kg, iv. The test is classed as functional.

For `Cl.Clc1cccc2c(N=C3NCCN3)n[nH]c12`, the Ki in test [1] was determined as 684 nM. In the test on Rattus norvegicus, the Activity is -35 bpm.
Compound `Cc1cccc2[nH]nc(N=C3NCCN3)c12.Cl` returned an inhibitory constant (Ki) in test [1] of 46.5 nM. In the test with Rattus norvegicus, the Activity is on record as -43 bpm.
In turn, `Cl.Clc1cccc2[nH]nc(N=C3NCCN3)c12` yielded an inhibitory constant (Ki) in test [1] of 69.3 nM. For the same compound, the Activity with Rattus norvegicus is recorded as -37 bpm.
